Converted amounts (≈) assume the structure as drawn.
Legend:
[1] = tested on: Nakaseomyces glabratus; assay: Antifungal activity against Candida glabrata ATCC 90030 after 48 hrs by CLSI methodCandida glabrata; type: functional, organism-based; conditions: ATCC 90030, 48 h
Outline: (§1)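 Candida inocula came from 24–72-h SD agar colonies suspended in saline. They were diluted by OD630 standard curve into RPMI 1640 (0.2% dextrose, 0.03% glutamine, 0.165 M MOPS, pH 7.0) to 1.5 × 10³ CFU/ml. Compounds were run as 11 twofold dilutions in 20% DMSO-saline, in duplicate, at 35°C for 48 h, with OD530 read before and after. Percent growth at the top concentration, IC50, MIC, and MFC (SD agar plating) were derived.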

[2] = tested on: BT-549; assay: Cytotoxicity against human BT549 cells up to 32 uM by neutral red method; type: cell-based
Outline: (§2)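 Neutral red uptake cytotoxicity, top concentration 32 μM.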

[3] = tested on: Candida tropicalis; assay: Antifungal activity against Candida tropicalis ATCC 750 after 48 hrs by CLSI method; type: functional, organism-based; conditions: ATCC 750, 48 h
Outline: (§3)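 Yeast suspensions made from 3-5 colonies off 24-72 h SD agar plates in saline. They were diluted by OD630 standard curve in RPMI 1640 (0.2% dextrose, 0.03% glutamine, 0.165 M MOPS, pH 7.0) to 1.5 × 10³ CFU/ml. Twofold dilutions (11 concentrations, 20% DMSO-saline) run in duplicate. OD530 read before and after 35°C, 48 h. Line values are top test concentrations; no-growth endpoints give MIC/MFC.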

[4] = tested on: SK-MEL; assay: Cytotoxicity against human SK-MEL cells up to 32 uM by neutral red method; type: cell-based; outline: as §2
[5] = tested on: Candida albicans; assay: Antifungal activity against Fluconazole resistant Candida albicans clinical isolate 17 after 48 hrs by CLSI method; type: functional, organism-based
Outline: (§4)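 CLSI broth microdilution. Colonies from 24–72 h SD agar suspended in saline and sized by OD630 standard curve. Inoculum 1.5 × 10³ CFU/ml (final) in RPMI 1640 (0.2% dextrose, 0.03% glutamine, 0.165 M MOPS, pH 7.0). Twofold dilutions (11 levels) from 20% DMSO-saline, in duplicate. 35°C for 48 h, OD530 read before and after. IC50 fitted from % growth. MIC: no detectable growth. MFC: subculture onto SD agar.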

[6] = tested on: Aspergillus fumigatus; assay: Antifungal activity against Aspergillus fumigatus ATCC 204305 after 48 h by CLSI method; conditions: ATCC 204305, 48 h
[7] = tested on: Pichia kudriavzevii; assay: Antifungal activity against Candida krusei ATCC 6258 after 48 hrs by CLSI method; type: functional, organism-based; conditions: ATCC 6258, 48 h; outline: as §1
[8] = tested on: Candida albicans; assay: Antifungal activity against Candida albicans ATCC 90028 after 48 hrs by CLSI method; type: functional, organism-based; conditions: ATCC 90028, 48 h; outline: as §4
[9] = tested on: Aspergillus flavus; assay: Antifungal activity against Aspergillus flavus ATCC 204304 after 48 h by CLSI method; conditions: ATCC 204304, 48 h
[10] = tested on: Aspergillus niger; assay: Antifungal activity against Aspergillus niger ATCC 16404 after 48 h by CLSI method; conditions: ATCC 16404, 48 h
[11] = tested on: Candida albicans; assay: Antifungal activity against Candida albicans ATCC 200955 after 48 hrs by CLSI method; type: functional, organism-based; conditions: ATCC 200955, 48 h; outline: as §4
[12] = tested on: Cryptococcus neoformans; assay: Antifungal activity against Cryptococcus neoformans ATCC 90113 after 72 hrs by CLSI method; type: functional, organism-based; conditions: ATCC 90113, 72 h
Outline: (§5)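 SD broth replaced RPMI because growth in RPMI was poor; other CLSI conditions were kept. Inoculum was 1.5 × 10³ CFU/ml from colonies on SD agar, checked by plating. Twofold serial dilutions (11 concentrations) in 20% DMSO-saline were tested in duplicate. OD530 was read before and after incubation at 35°C for 72 h. Percent growth gave IC50; the MIC is the lowest concentration with no detectable growth.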

[13] = tested on: Candida parapsilosis; assay: Antifungal activity against Candida parapsilosis ATCC 22019 after 48 hrs by CLSI method; type: functional, organism-based; conditions: Lodderomyces parapsilosis, ATCC 22019, 48 h; outline: as §3
[14] = tested on: SK-OV-3; assay: Cytotoxicity against human SKOV3 cells up to 32 uM by neutral red method; type: cell-based; outline: as §2
[15] = tested on: Vero; assay: Cytotoxicity against African green monkey Vero cells up to 32 uM by neutral red method; type: cell-based; conditions: chlorocebus sabaeus; outline: as §2
[16] = tested on: KB; assay: Cytotoxicity against human KB cells up to 32 uM by neutral red method; type: cell-based; outline: as §2
[17] = tested on: LLC-PK1; assay: Cytotoxicity against pig LLC-PK1 cells up to 32 uM by neutral red method; type: cell-based, Sus scrofa; outline: as §2
[18] = tested on: Cryptococcus neoformans; assay: Antifungal activity against Cryptococcus neoformans ATCC 66031 after 72 hrs by CLSI method; type: functional, organism-based; conditions: ATCC 66031, 72 h; outline: as §5
[19] = tested on: Aspergillus fumigatus; assay: Antifungal activity against Aspergillus fumigatus ATCC 90906 after 48 h by CLSI method; conditions: ATCC 90906, 48 h
[20] = tested on: Trichophyton mentagrophytes; assay: Antifungal activity against Trichophyton mentagrophytes ATCC MYA-4439 by CLSI method; type: functional, organism-based
Outline: (§6)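 Growth scraped from 1- to 6-week-old potato dextrose slants and filtered through Miracloth. Diluted in 5% Alamar blue-RPMI 1640 (MOPS pH 7.0) to 2.7 × 10⁴ CFU/ml. Eleven twofold dilutions in duplicate. Fluorescence at 544 nm excitation/590 nm emission read before and after 35°C, 5 days. IC50 fitted from percent growth. MIC taken as no detectable growth; MFC from clear or blue wells plated on PD agar.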

[21] = tested on: Candida albicans; assay: Antifungal activity against Candida albicans ATCC 14053 after 48 hrs by CLSI method; type: functional, organism-based; conditions: ATCC 14053, 48 h; outline: as §4
[22] = tested on: Trichophyton rubrum; assay: Antifungal activity against Trichophyton rubrum ATCC MYA-4438 by CLSI method; type: functional, organism-based; outline: as §6
[23] = tested on: Trichophyton mentagrophytes; assay: Antifungal activity against Trichophyton mentagrophytes ATCC 9533 by CLSI method; type: functional, organism-based; outline: as §6
[24] = tested on: Candida albicans; assay: Antifungal activity against Candida albicans ATCC 32354 after 48 hrs by CLSI method; type: functional, organism-based; conditions: ATCC 32354, 48 h; outline: as §4
[25] = tested on: Candida albicans; assay: Antifungal activity against Fluconazole resistant Candida albicans clinical isolate 1 after 48 hrs by CLSI method; type: functional, organism-based; outline: as §4
[26] = tested on: Candida albicans; assay: Antifungal activity against Candida albicans ATCC 60193 after 48 hrs by CLSI method; type: functional, organism-based; conditions: ATCC 60193, 48 h; outline: as §4
[27] = tested on: Trichophyton rubrum; assay: Antifungal activity against Trichophyton rubrum ATCC 10218 by CLSI method; type: functional, organism-based; outline: as §6

CCCCCCCCCC#CCCCCC(=O)O
IC50 [1]: > 198 µM
Activity [2]: Non-toxic
IC50 [3]: 29.5 µM
MFC [3]: 99.1 µM (≈ 25 µg/mL)
MIC [3]: 74.3 µM (≈ 18.8 µg/mL)
Activity [4]: Non-toxic
IC50 [5]: 23.3 µM
MFC [5]: 198 µM (≈ 50 µg/mL)
MIC [5]: 99.1 µM (≈ 25 µg/mL)
IC50 [6]: 9.4 µM
MFC [6]: 198 µM (≈ 50 µg/mL)
MIC [6]: 37.1 µM (≈ 9.36 µg/mL)
IC50 [7]: 2.9 µM
MFC [7]: 49.5 µM (≈ 12.5 µg/mL)
MIC [7]: 6.2 µM (≈ 1.56 µg/mL)
IC50 [8]: 56.8 µM
MIC [8]: 99.1 µM (≈ 25 µg/mL)
IC50 [9]: 106 µM
MFC [9]: 198 µM (≈ 50 µg/mL)
MIC [9]: 198 µM (≈ 50 µg/mL)
IC50 [10]: 101 µM
IC50 [11]: 47.8 µM
MIC [11]: 198 µM (≈ 50 µg/mL)
IC50 [12]: 52.4 µM
IC50 [13]: > 198 µM
Activity [14]: Non-toxic
Activity [15]: Non-toxic
Activity [16]: Non-toxic
Activity [17]: Non-toxic
IC50 [18]: 1.2 µM
MFC [18]: 99.1 µM (≈ 25 µg/mL)
MIC [18]: 49.5 µM (≈ 12.5 µg/mL)
IC50 [19]: 166 µM
IC50 [20]: 3.9 µM
MFC [20]: 12.4 µM (≈ 3.13 µg/mL)
MIC [20]: 9.3 µM (≈ 2.35 µg/mL)
IC50 [21]: 81.8 µM
IC50 [22]: 3.8 µM
MFC [22]: 198 µM (≈ 50 µg/mL)
MIC [22]: 31 µM (≈ 7.82 µg/mL)
IC50 [23]: 2.3 µM
MFC [23]: 6.2 µM (≈ 1.56 µg/mL)
MIC [23]: 4.6 µM (≈ 1.16 µg/mL)
IC50 [24]: 50.3 µM
MIC [24]: 198 µM (≈ 50 µg/mL)
IC50 [25]: 40.5 µM
MIC [25]: 99.1 µM (≈ 25 µg/mL)
IC50 [26]: 85.9 µM
IC50 [27]: 8.7 µM
MFC [27]: 24.8 µM (≈ 6.26 µg/mL)
MIC [27]: 24.8 µM (≈ 6.26 µg/mL)

CCCCCCCCCCCCC#CCCCCC(=O)O [6-NONADECYNOIC ACID]
Activity [2]: Non-toxic
IC50 [3]: 5.2 µM
Activity [4]: Non-toxic
IC50 [5]: 1.5 µM
MIC [5]: 8 µM (≈ 2.36 µg/mL)
IC50 [6]: 1.1 µM
MIC [6]: 2.7 µM (≈ 0.795 µg/mL)
IC50 [7]: 4.1 µM
MIC [7]: 10.6 µM (≈ 3.12 µg/mL)
IC50 [8]: 1.3 µM
MIC [8]: 2.7 µM (≈ 0.795 µg/mL)
IC50 [11]: 0.9 µM
MIC [11]: 1.3 µM (≈ 0.383 µg/mL)
Activity [14]: Non-toxic
Activity [15]: Non-toxic
Activity [16]: Non-toxic
Activity [17]: Non-toxic
IC50 [18]: 1.1 µM
IC50 [19]: 1.4 µM
MIC [19]: 6.6 µM (≈ 1.94 µg/mL)
IC50 [20]: 0.4 µM
MFC [20]: 0.7 µM (≈ 0.206 µg/mL)
MIC [20]: 0.7 µM (≈ 0.206 µg/mL)
IC50 [21]: 0.8 µM
MFC [21]: 2.7 µM (≈ 0.795 µg/mL)
MIC [21]: 1.3 µM (≈ 0.383 µg/mL)
IC50 [22]: 0.6 µM
MIC [22]: 3.3 µM (≈ 0.972 µg/mL)
IC50 [23]: 0.9 µM
MFC [23]: 2.7 µM (≈ 0.795 µg/mL)
MIC [23]: 2 µM (≈ 0.589 µg/mL)
IC50 [24]: 1.6 µM
MIC [24]: 8 µM (≈ 2.36 µg/mL)
MIC [25]: 2.7 µM (≈ 0.795 µg/mL)
IC50 [26]: 1.6 µM
MIC [26]: 2.7 µM (≈ 0.795 µg/mL)
IC50 [27]: 1 µM
MFC [27]: 5.3 µM (≈ 1.56 µg/mL)
MIC [27]: 2 µM (≈ 0.589 µg/mL)

Reference: ChEMBL document CHEMBL1275449, “Potent in vitro antifungal activities of naturally occurring acetylenic acids” (Antimicrob Agents Chemother, 2008)
